Data as given in ChEMBL document CHEMBL1641448, “2-Hydroxycurcuminoid induces apoptosis of human tumor cells through the reactive oxygen species-mitochondria pathway” (2011).
Activity calls are given as the source filed them. The calls are words filed in the database; no cut-off is given here.

Columns and labels:
SW-620 [1] = assay: Induction of ROS generation in human SW620 cells at 20 uM after 2 hrs relative to control; format: functional
Procedure, shortened: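 SW620 cells were treated for 2 h. Intracellular ROS was read fluorimetrically with the DCF-DA probe (excitation 485 nm, emission 535 nm) and compared with DMSO-treated cells.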

SW-620 [2] = assay: Cytotoxicity against human SW620 cells after 48 hrs […]; format: functional; conditions: SW-620, 48 h
Procedure, shortened: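 SW620 human colorectal tumor cells were exposed to a range of concentrations for 48 h. Cells were counted and GI50 was derived from growth inhibition.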

SW-620 [3] = assay: Induction of cell cycle arrest in human SW620 cells assessed as accumulation at G2/M phase at 10 uM after 15 hrs by propidium iodide cytofluorimetric analysis; format: functional, cell-based
SW-620 [4] = assay: Induction of apoptosis in human SW620 cells assessed as release of mitochondrial cytochrome c release to cytosol upto 48 hrs; format: functional, cell-based
Procedure, shortened: (§1)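 SW620 cells were treated for the indicated time intervals. Cytosolic and membrane fractions were separated by subcellular fractionation, and Bax and cytochrome c levels in each fraction were read by Western blot.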

[5] = system: MDA-MB-231 (Homo sapiens); assay: Induction of apoptosis in human MDA-MB-231 cells assessed as change in cell morphology at 10 uM by fluorescence microscopy in presence of N-acetyl-cysteine
SW-620 [6] = assay: Induction of apoptosis in human SW620 cells assessed as caspase 3 activation at 10 uM by fluorescence microscopy; format: functional, cell-based
SW-620 [7] = assay: Induction of apoptosis in human SW620 cells assessed as late apoptotic cells at 10 uM by annexin-V/propidium iodide staining in presence of N-acetyl-cysteine; format: functional
Procedure, shortened: (§2)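 SW620 cells were treated for 48 h with or without 1 mM NAC. Cells were stained with annexin V and propidium iodide, and the apoptotic distribution was determined by flow cytometry.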

[8] = system: MDA-MB-231 (Homo sapiens); assay: Induction of apoptosis in human MDA-MB-231 cells assessed as change in cell morphology at 10 uM by fluorescence microscopy
SW-620 [9] = assay: Induction of apoptosis in human SW620 cells assessed as caspase 3 activation at 10 uM by fluorescence microscopy in presence of N-acetyl-cysteine; format: functional, cell-based
SW-620 [10] = assay: Induction of apoptosis in human SW620 cells assessed as late apoptotic cells at 20 uM by annexin-V/propidium iodide staining; format: functional; procedure, shortened: as §2
SW-620 [11] = assay: Induction of apoptosis in human SW620 cells assessed as late apoptotic cells at 10 uM by annexin-V/propidium iodide staining; format: functional; procedure, shortened: as §2
MCF-10A = assay: Induction of cell cycle arrest in human MCF10A cells assessed as accumulation at G0/G1 phase at 10 uM after 15 hrs by propidium iodide cytofluorimetric analysis; format: functional, cell-based
SW-620 [12] = assay: Induction of apoptosis in human SW620 cells assessed as PARP degradation at 10 uM by fluorescence microscopy in presence of N-acetyl-cysteine; format: functional, cell-based
DLD-1 = assay: Cytotoxicity against human DLD1 cells after 48 hrs by WST1 assay; format: functional, cell-based
SW-620 [13] = assay: Induction of apoptosis in human SW620 cells assessed as decrease in mitochondrial membrane potential after 6 to 12 hrs; format: functional, cell-based
Procedure, shortened: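 Mitochondrial membrane potential in SW620 cells was followed as the red:green ratio (A590:A520) over 6–12 h of treatment.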

SW-620 [14] = assay: Induction of apoptosis in human SW620 cells assessed as increase in translocation of Bax to cytosol upto 48 hrs; format: functional, cell-based; conditions: in the assay text read “to membrane fraction” for “to cytosol”; procedure, shortened: as §1
HCT-116 = assay: Cytotoxicity against human HCT116 cells after 48 hrs by WST1 assay; format: functional, cell-based
SW-620 [15] = assay: Induction of apoptosis in human SW620 cells assessed as PARP degradation at 10 uM by fluorescence microscopy; format: functional, cell-based
MDA-MB-231 = assay: Induction of ROS generation in human MDA-MB-231 cells at 20 uM by fluorescence microscopy in presence of N-acetyl-cysteine; format: functional, cell-based

CC(=O)/C=C(O)/C=C/c1ccccc1O
fold change (FC) (SW-620 [1]): 1.5

CC(=O)/C=C/c1ccccc1O
fold change (FC) (SW-620 [1]): 1.5

CC(=O)C(C)(C)C(=O)/C=C/c1ccccc1O
GI50 (SW-620 [2]): 40 µM | fold change (FC) (SW-620 [1]): 1.5

COc1cc(/C=C/C(=O)C(C)(C)C(=O)/C=C/c2ccc(O)c(OC)c2)ccc1O
GI50 (SW-620 [2]): 7 µM

CC(C)(C(=O)/C=C/c1ccccc1O)C(=O)/C=C/c1ccccc1O
Activity (SW-620 [3]): Active | Activity (SW-620 [4]): Active | Activity [5]: inactive | Activity (SW-620 [6]): Active | Activity (SW-620 [7]): 24.25% | Activity [8]: Active | Activity (SW-620 [9]): inactive | GI50 (SW-620 [2]): 7 µM | Activity (SW-620 [10]): 78.77% | Activity (SW-620 [11]): 73.53% | Activity (MCF-10A): Active | Activity (SW-620 [12]): inactive | Activity (DLD-1): Active | fold change (FC) (SW-620 [1]): 1.5 | Activity (SW-620 [13]): Active | Activity (SW-620 [14]): Active | Activity (HCT-116): Active | Activity (SW-620 [15]): Active

O=C/C=C/c1ccccc1O [2-HYDROXYCINNAMALDEHYDE]
GI50 (SW-620 [2]): 15 µM | Activity (MDA-MB-231): inactive | fold change (FC) (SW-620 [1]): 1.5

O=C(/C=C(O)/C=C/c1ccccc1O)/C=C/c1ccccc1O
GI50 (SW-620 [2]): 35 µM | fold change (FC) (SW-620 [1]): 1.5

CC(C)C(=O)/C=C/c1ccccc1O
fold change (FC) (SW-620 [1]): 1.5

COc1cc(/C=C/C(=O)CC(=O)/C=C/c2ccc(O)c(OC)c2)ccc1O [CURCUMIN]
GI50 (SW-620 [2]): 32 µM
